The source made the active and inactive calls. No cut-off for these calls is given here.
Legend:
K562 = test: Antiproliferative activity against human K562 cells after 48 hrs by MTT assay; assay type: functional, cell-based; conditions: K562, 48 h
Procedure, shortened: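 K562 suspension cells in RPMI-1640 with 10% FBS, 37 °C, 5% CO2. Seeded at 1.5×10^4 cells/well, exposed 48 h to final 50, 25, 10, 1 and 0.1 μM. MTT (5 mg/mL) added for 4 h at 37 °C. IC50 from the dose series.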

[1] = target: T1, DNA topoisomerase 1 (Homo sapiens) (UniProt P11387); test: Inhibition of recombinant human Topo1-mediated relation of supercoiled pBR322 DNA at 50 uM after 30 mins by agarose gel electrophoresis
T1 sequence (whole entry): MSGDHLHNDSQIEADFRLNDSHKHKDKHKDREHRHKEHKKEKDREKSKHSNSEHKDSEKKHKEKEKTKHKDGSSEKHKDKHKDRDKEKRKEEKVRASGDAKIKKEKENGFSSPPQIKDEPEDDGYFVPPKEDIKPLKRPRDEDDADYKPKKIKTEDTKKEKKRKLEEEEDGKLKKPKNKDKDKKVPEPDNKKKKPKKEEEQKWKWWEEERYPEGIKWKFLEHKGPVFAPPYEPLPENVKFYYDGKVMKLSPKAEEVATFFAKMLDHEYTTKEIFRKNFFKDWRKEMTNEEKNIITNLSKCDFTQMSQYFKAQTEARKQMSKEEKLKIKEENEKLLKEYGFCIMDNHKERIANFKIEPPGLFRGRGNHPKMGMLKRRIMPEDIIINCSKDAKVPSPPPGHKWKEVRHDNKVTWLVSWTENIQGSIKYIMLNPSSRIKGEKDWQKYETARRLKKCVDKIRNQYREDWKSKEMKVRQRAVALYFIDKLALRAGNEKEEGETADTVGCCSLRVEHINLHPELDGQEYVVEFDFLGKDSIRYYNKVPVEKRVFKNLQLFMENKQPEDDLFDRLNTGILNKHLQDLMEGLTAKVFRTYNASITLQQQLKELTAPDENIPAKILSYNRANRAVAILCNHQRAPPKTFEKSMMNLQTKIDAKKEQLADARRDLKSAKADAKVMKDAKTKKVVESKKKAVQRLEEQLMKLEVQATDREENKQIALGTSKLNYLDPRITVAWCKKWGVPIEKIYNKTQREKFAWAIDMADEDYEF
Procedure, shortened: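 pBR322 at 100 ng with 1.0 unit recombinant human topo I. Incubated 30 min at 37 °C in 35 mM Tris-HCl pH 8.0, 5 mM MgCl2, 72 mM KCl, 0.01% BSA, 2 mM spermidine and 5 mM DTT. Run on 1% agarose in TAE at 100 V for 25 min. EB-stained gel viewed under UV.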

Structure (SMILES) | IC50 (K562) [µM] | inhibition [1]
COc1cccc2c(=O)c3c(NCCc4ccncc4)ccc(C(=O)NCCN(C)C)c3[nH]c12 | 3.08 | Active
Cc1cccc2c(=O)c3c(NCc4ccncc4)ccc(C(=O)NCCCN(C)C)c3[nH]c12 | 8.25 | Active
COCCNC(=O)c1ccc(NCc2ccccn2)c2c(=O)c3cccc(OC)c3[nH]c12 | > 50 | inactive
CN(C)CCNC(=O)c1ccc(NCc2ccncc2)c2c(=O)c3ccccc3[nH]c12 | 6.33 | Active
Cc1cccc2c(=O)c3c(NCc4ccccn4)ccc(C(=O)NCCCN(C)C)c3[nH]c12 | 6.45 | Active
COCCNC(=O)c1ccc(NCc2ccncc2)c2c(=O)c3cccc(OC)c3[nH]c12 | > 50 | inactive
COc1cccc2c(=O)c3c(NCc4cccnc4)ccc(C(=O)NCCCN(C)C)c3[nH]c12 | 11.3 | Active
COCCNC(=O)c1ccc(NCc2cccnc2)c2c(=O)c3cccc(C)c3[nH]c12 | > 50 | inactive
COCCNC(=O)c1ccc(N(Cc2ccccn2)Cc2ccccn2)c2c(=O)c3cccc(C)c3[nH]c12 | 11.2 | inactive
COCCNC(=O)c1ccc(NCc2cccnc2)c2c(=O)c3cccc(OC)c3[nH]c12 | > 50 | inactive
COc1cccc2c(=O)c3c(N(Cc4ccccn4)Cc4ccccn4)ccc(C(=O)NCCCN(C)C)c3[nH]c12 | 13.5 | inactive
COc1cccc2c(=O)c3c(NCc4ccccn4)ccc(C(=O)NCCCN(C)C)c3[nH]c12 | 6.12 | Active
Cc1cccc2c(=O)c3c(NCc4cccnc4)ccc(C(=O)NCCCN(C)C)c3[nH]c12 | 11.8 | Active
COCCNC(=O)c1ccc(NCc2ccccn2)c2c(=O)c3cccc(C)c3[nH]c12 | > 50 | inactive
COc1cccc2c(=O)c3c(NCc4ccncc4)ccc(C(=O)NCCCCN(C)C)c3[nH]c12 | 6.07 | Active
COCCNC(=O)c1ccc(NCc2ccncc2)c2c(=O)c3cccc(C)c3[nH]c12 | > 50 | inactive
COc1cccc2c(=O)c3c(NCc4ccncc4)ccc(C(=O)NCCCN(C)C)c3[nH]c12 | 11.9 | Active
COc1cccc2c(=O)c3c(N(Cc4ccccn4)Cc4ccccn4)ccc(C(=O)NCCN(C)C)c3[nH]c12 | 13.9 | inactive

Stronger by IC50 (K562), values ahead:

IC50 (K562) [µM] | inhibition [1] | Structure (SMILES)
0.89 | Active | CN(C)CCNC(=O)c1ccc(NCc2ccncc2)c2c(=O)c3cccc(C(F)(F)F)c3[nH]c12
1.36 | Active | COc1cccc2c(=O)c3c(NCc4ccncc4)ccc(C(=O)NCCN(C)C)c3[nH]c12
0.55 |  | COc1cccc2c1C(=O)c1c(O)c3c(c(O)c1C2=O)C[C@@](O)(C(=O)CO)C[C@@H]3O[C@H]1C[C@H](N)[C@H](O)[C@H](C)O1 [DOXORUBICIN]
0.93 | Active | COc1cccc2c(=O)c3c(NCc4cccnc4)ccc(C(=O)NCCN(C)C)c3[nH]c12
2.28 | Active | COc1cccc2c(=O)c3c(NCc4ccccn4)ccc(C(=O)NCCN(C)C)c3[nH]c12
0.97 | Active | CN(C)CCNC(=O)c1ccc(NCc2ccncc2)c2c(=O)c3cc(Cl)cc(Cl)c3[nH]c12
1.71 | Active | Cc1cccc2c(=O)c3c(NCc4ccccn4)ccc(C(=O)NCCN(C)C)c3[nH]c12
1.09 | Active | Cc1cccc2c(=O)c3c(NCc4cccnc4)ccc(C(=O)NCCN(C)C)c3[nH]c12
